Source: publication PMC12840579 (Biomedicine & pharmacotherapy = Biomedecine & …, 2025)
Each block holds one compound with its values, some of them ahead of it.

How the values were obtained:
[1] = tested on: BV2 murine microglial cells; test: Phagocytosis assay with fluorescent latex beads; type: cell-based; conditions: 25 μM, 30 min before beads (30 min)
Procedure, shortened: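 Murine BV2 microglia were serum-starved, then exposed to 25 μM test compound or DMSO vehicle for 30 min. Green fluorescent latex beads were added for a further 30 min at 37 °C. Cells were washed with ice-cold PBS, fixed in 4% PFA, immunostained for IBA1 and imaged by fluorescence microscopy. A phagocytic cell was an IBA1+ cell with ≥1 internalised bead, expressed as % of vehicle; mean ± SEM (n = 3).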

[2] = tested on: wild-type HEK293 cells lacking TREM2/DAP12 expression; test: Intracellular calcium measurement; type: cell-based, human
Procedure, shortened: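 Wild-type HEK293 cells lacking TREM2/DAP12 were grown in 96-well clear-bottom black plates. They were loaded for 1 h with Fluo-4 NW dye in 100 μL assay buffer, then test compound was added. Fluorescence was captured on an automated imaging system. Ionomycin served as the control for intact calcium signalling.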

[3] = tested on: TREM2 signaling (SYK phosphorylation Y525/526) in HEK293-hTREM2/DAP12 cells; test: Phospho-SYK AlphaLISA in HEK293-hTREM2/DAP12 cells; type: cell-based, human
Procedure, shortened: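 HEK-hTREM2/DAP12 cells were seeded at 5 × 10⁴ per well in DMEM with 10% FBS and held 24 h at 37 °C, 5% CO2. Medium was replaced with compound in complete medium, DMSO as vehicle. Time course: 25 μM for 5, 15, 30 or 60 min. Dose series: 5–100 μM final for 60 min. Kit-lysed cells were assayed for pSYK Y525/526 by two-antibody bead AlphaLISA; 3 independent experiments, n=6 per condition, mean ± SEM.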

ADAM17 = ADAM17 (Homo sapiens, UniProt P78536); test: ADAM17 fluorogenic proteolytic activity assay; type: biochemical; conditions: GM6001 10 μM
Sequence of ADAM17 (P78536 215-824): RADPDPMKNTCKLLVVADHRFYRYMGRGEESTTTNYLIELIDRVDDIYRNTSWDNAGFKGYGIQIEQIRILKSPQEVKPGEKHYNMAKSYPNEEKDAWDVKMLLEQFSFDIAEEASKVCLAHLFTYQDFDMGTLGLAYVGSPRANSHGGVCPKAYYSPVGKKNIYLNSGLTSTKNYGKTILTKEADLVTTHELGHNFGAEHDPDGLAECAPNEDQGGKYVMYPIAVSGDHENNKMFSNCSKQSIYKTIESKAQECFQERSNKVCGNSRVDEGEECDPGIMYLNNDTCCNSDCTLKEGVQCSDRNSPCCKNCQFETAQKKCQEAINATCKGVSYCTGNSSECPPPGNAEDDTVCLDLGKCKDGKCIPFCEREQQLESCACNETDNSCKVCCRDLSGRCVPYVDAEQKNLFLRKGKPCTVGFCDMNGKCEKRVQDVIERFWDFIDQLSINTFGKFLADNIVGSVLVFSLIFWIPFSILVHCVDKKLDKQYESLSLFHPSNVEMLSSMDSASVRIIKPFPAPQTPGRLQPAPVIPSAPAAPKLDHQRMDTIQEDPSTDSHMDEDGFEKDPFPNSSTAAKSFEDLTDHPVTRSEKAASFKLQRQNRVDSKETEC

ADAM10 = molecular target: T1, ADAM10 (Homo sapiens, UniProt O14672); test: ADAM10 fluorogenic proteolytic activity assay; type: biochemical; conditions: GM6001 10 μM
T1 sequence (O14672 214-748): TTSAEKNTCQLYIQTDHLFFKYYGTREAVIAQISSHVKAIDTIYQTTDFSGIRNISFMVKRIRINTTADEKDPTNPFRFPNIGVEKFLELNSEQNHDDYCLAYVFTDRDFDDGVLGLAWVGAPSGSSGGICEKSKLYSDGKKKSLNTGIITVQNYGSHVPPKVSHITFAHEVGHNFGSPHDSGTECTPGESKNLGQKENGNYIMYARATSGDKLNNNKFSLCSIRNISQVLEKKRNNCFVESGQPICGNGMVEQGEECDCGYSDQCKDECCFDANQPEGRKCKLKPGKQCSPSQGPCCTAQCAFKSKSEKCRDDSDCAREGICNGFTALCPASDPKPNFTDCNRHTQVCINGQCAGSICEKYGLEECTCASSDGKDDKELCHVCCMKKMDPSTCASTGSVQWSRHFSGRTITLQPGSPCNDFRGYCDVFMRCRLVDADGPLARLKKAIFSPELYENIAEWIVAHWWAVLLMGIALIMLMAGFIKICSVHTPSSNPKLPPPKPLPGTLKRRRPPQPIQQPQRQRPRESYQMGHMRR
Procedure, shortened: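 Recombinant ADAM10 from a fluorogenic assay kit, pre-incubated with test compound at the indicated concentrations for 30 min at room temperature, then substrate added. Substrate cleavage read by fluorescence (ex 485 nm, em 530 nm). GM6001 was the positive control. Triplicate runs, mean ± SEM (n = 3).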

[4] = 25 μM, time-course 5-60 minutes

Compound: VG-3927
increase in proportion of phagocytic cells vs vehicle [1]: approximately 45%
calcium mobilization in wild-type cells ([2]; VG-3927 30 μM): neither VG-3927 (30 μM) nor As48 (100 μM) elicited any detectable calcium mobilization
time at which SYK phosphorylation is first detected [3, 4]: 5 min
time of peak SYK phosphorylation [3, 4]: 60 min
concentration of maximal SYK phosphorylation ([3]; 60 minutes treatment, 5-100 μM): 25 µM
lowest concentration with SYK phosphorylation ([3]; 60 minutes treatment, 5-100 μM): 5 µM

Compound: C[C@H](CCC(=O)O)C[C@H](C)C[C@H](C)C(=O)/C=C(\O)[C@H](C)C[C@H](C)C/C=C/[C@@H](C)[C@@H](O)[C@@H](C)[C@@H](O)C[C@@H]1CC[C@@](C)([C@H]2CC[C@@](C)([C@@H](C)O)O2)O1 [ionomycin]
calcium response in wild-type cells ([2]; ionomycin 10 μM): ~ 8 fold

effect on ADAM17 protease activity (positive control) (ADAM17): potently inhibited
effect on ADAM10 protease activity (positive control) (ADAM10): potently inhibited
Compound: CNC(=O)[C@H](Cc1c[nH]c2ccccc12)NC(=O)[C@@H](CC(=O)NO)CC(C)C [GM6001]
